According to ChEMBL document CHEMBL1135803, “Design, synthesis, and preliminary pharmacological evaluation of N-acyl-3-aminoglutarimides as broad-spectrum chemokine inhibitors in vitro and anti-inflammatory agents in vivo” (2002):
Active and inactive are the calls of the source. The calls are words filed in the database; no cut-off is given here. Peptide text beside a SMILES is read from it.

test system: THP-1; experiment: Effective dose against monocyte chemoattractant protein-1(MCP-1) induced leukocyte migration of THP-1 cells; type: functional; conditions: Homo sapiens, read-out: ED50 (the source's name)
Procedure, shortened: (§1)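 Trans-well microtiter migration of human myelomonocytic THP-1 cells toward 25 ng/mL MCP-1 in Gey's balanced salt solution with 1 mg/mL endotoxin-free BSA, no fetal calf serum, 2 h at 37 °C. Compound is in both compartments, DMSO 1% final, tested up to 100 μM. Migrated cells are counted by MTT as % of vehicle-only migration. ED50 is the concentration giving 50% reduction; triplicate determinations.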

Going from `O=C1CC[C@H](NC(=O)c2ccccc2)C(=O)N1` to `CCCCC(=O)N[C@H]1CCC(=O)NC1=O`, the EC50 falls from greater than 100 µM to 0.033 µM. The second is the more potent here.

`CC(C)[C@H](NC(=O)[C@H](Cc1c[nH]c2ccccc12)NC(=O)[C@H](CCCCN)NC(=O)[C@H](CCC(N)=O)NC(=O)[C@@H](N)CCCCN)C(=O)N[C@@H](CCC(N)=O)C(=O)O` (H-KQKWVQ-OH) and `CC(C)[C@H](NC(=O)[C@H](Cc1c[nH]c2ccccc12)NC(=O)[C@H](CCCCN)NC(=O)[C@H](CCC(N)=O)NC(=O)[C@H](CCCCN)NC(=O)[C@@H]1CCCN1C(=O)[C@H](CC(=O)O)NC(=O)[C@H](C)NC(=O)[C@@H](N)CS)C(=O)N[C@@H](CCC(N)=O)C(=O)O` (H-CADPKQKWVQ-OH) are within 1.5-fold of each other in EC50: 6 µM for the first, 8 µM for the second.

Going from `NCCCC[C@H](NC(=O)[C@H](CCC(N)=O)NC(=O)[C@@H](N)CCCCN)C(=O)O` to `CC(C)[C@H](N)C(=O)N[C@H](C(=O)N[C@@H](CCC(N)=O)C(=O)O)C(C)C` (H-Val-Val-Gln-OH), the EC50 rises from 12 µM to greater than 100 µM.

Going from `CCCC(CCC)C(=O)N[C@H]1CCC(=O)NC1=O` to `CCCCCCC(=O)N[C@H]1CCC(=O)NC1=O`, the EC50 falls from 0.66 µM to 0.02 µM (33-fold). The second is the more potent here.

`NC(=O)CC[C@H](NC(=O)c1ccccc1)C(N)=O` and `NC(=O)CC[C@H](NC(=O)c1ccccc1)C(=O)O` cannot be ordered by EC50: greater than 100 µM for the first, greater than 100 µM for the second.

`NC(=O)CC[C@H](NC(=O)c1ccccc1)C(=O)NCc1ccccc1` and `CC(C)(C)OC(=O)N[C@@H](CCC(N)=O)C(=O)NCc1ccccc1` cannot be ordered by EC50: greater than 100 µM for the first, greater than 100 µM for the second.

First: C=CCCCCCCCCC(=O)N[C@@H](CCC(N)=O)C(N)=O
Second: C=CCCCCCCCCC(=O)N[C@@H](CCC(N)=O)C(=O)NCc1ccccc1
The EC50 of the first is 2.7-fold lower: 15 µM for the first, 40 µM for the second.

First: C=CCCCCCCCCC(=O)N[C@H]1CCC(=O)N(C)C1=O
Second: C=CCCCCCCCCC(=O)N[C@H]1CCCNC1=O
The EC50 of the first is 3-fold lower: 0.033 µM for the first, 0.1 µM for the second.

Going from `CC(C)[C@H](NC(=O)[C@@H](N)Cc1c[nH]c2ccccc12)C(=O)N[C@@H](CC(N)=O)C(=O)O` (H-Trp-Val-Asn-OH) to `CC(C)[C@H](NC(=O)[C@@H](N)Cc1ccc(O)cc1)C(=O)N[C@@H](CCC(N)=O)C(=O)O` (H-Tyr-Val-Gln-OH), the EC50 falls from greater than 100 µM to 25 µM. The second is the more potent here.

`CCCCCCCCCCC(=O)N[C@H]1CCC(=O)NC1=O` and `CCCCCCCCC(=O)N[C@H]1CCC(=O)NC1=O` are the same in EC50: 0.01 µM for the first, 0.01 µM for the second.

First: CC[C@H](C)[C@H](NC(=O)[C@@H](N)CCC(=O)O)C(=O)N[C@@H](CS)C(=O)N[C@@H](C)C(=O)N[C@@H](CC(=O)O)C(=O)N1CCC[C@H]1C(=O)O (H-EICADP-OH)
Second: CC[C@H](C)[C@H](NC(=O)[C@@H](N)CCC(=O)O)C(=O)N[C@@H](CS)C(=O)N[C@@H](C)C(=O)N[C@@H](CC(=O)O)C(=O)N1CCC[C@H]1C(=O)N[C@@H](CCCCN)C(=O)N[C@@H](CCC(N)=O)C(=O)N[C@@H](CCCCN)C(=O)N[C@@H](Cc1c[nH]c2ccccc12)C(=O)N[C@H](C(=O)N[C@@H](CCC(N)=O)C(=O)O)C(C)C (H-EICADPKQKWVQ-OH)
The EC50 of the first is 6.2-fold higher: 50 µM for the first, 8 µM for the second.

Compared with `CC(C)(C)OC(=O)N[C@@H](CCC(N)=O)C(N)=O`, `O=C(O)CCCCCCCCC(=O)N[C@H]1CCC(=O)NC1=O` is 680-fold lower in EC50: 45 µM for the first, 0.066 µM for the second.

test system: THP-1; experiment: Effective dose against monocyte chemoattractant protein-1(MCP-1) induced leukocyte migration of THP-1 cells at 100 uM conc.; Inactive; type: functional, cell-based; conditions: Homo sapiens; procedure, shortened: as §1

In the case of `CC(C)[C@H](NC(=O)CN)C(=O)N[C@@H](CCC(N)=O)C(=O)O` (H-Gly-Val-Gln-OH), the NA is reported as “inactive”.
For `CC(C)[C@H](N)C(=O)N[C@@H](Cc1c[nH]c2ccccc12)C(=O)N[C@@H](CCC(N)=O)C(=O)O` (H-Val-Trp-Gln-OH), the NA was “inactive”.
With `CC(C)[C@H](NC(=O)[C@H](CCC(N)=O)NC(=O)[C@@H](N)Cc1c[nH]c2ccccc12)C(=O)O` (H-Trp-Gln-Val-OH) the NA was “inactive”.
`CC(C)[C@H](NC(=O)[C@@H](N)Cc1c[nH]c2ccccc12)C(=O)N[C@@H](CCCN=C(N)N)C(=O)O` (H-Trp-Val-Arg-OH) was tested, and the NA was “inactive”.
`CC(C)[C@H](NC(=O)[C@@H](N)Cc1c[nH]c2ccccc12)C(=O)NCC(=O)O` (H-Trp-Val-Gly-OH) was tested, and the NA was “inactive”.
